Laboratory results reported in ChEMBL document CHEMBL3526060, “Impact of hydrolysis-mediated clearance on the pharmacokinetics of novel anaplastic lymphoma kinase inhibitors” (Drug Metab Dispos, 2013).

How the values were obtained:
[1] = Intrinsic clearance in human liver microsomes at 1 uM by LC-MS/MS analysis in presence of NADPH; format: ADME; settings: read-out: CLH
Procedure, shortened: (§1)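 Liver microsomes (0.25 mg/mL protein, 0.1 M phosphate pH 7.4) from mouse, rat, dog or human; substrate 0.1 or 1 µM with 1 mM NADPH (mouse also without). Samples at 0, 10, 20, 30, 40 min into acetonitrile with tolbutamide, centrifuged, LC-MS/MS; CLint = (0.693/t1/2)/microsomal protein concentration.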

[2] = Drug metabolism in CD-1 mouse NADPH-fortified liver microsomes assessed as hydrolysis metabolite formation rate by LC-MS/MS analysis; format: ADME
Procedure, shortened: (§2)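 Mouse liver microsomes 0.25 mg/mL in 0.1 M phosphate pH 7.4, with or without 1 mM NADPH, substrate 0.0023–5 µM; sampling to 40 min into acetonitrile/IS, LC-MS/MS depletion. Hydrolysis Vmax/Km solved from no-NADPH incubations, then NADPH-dependent constants; metabolite formation rate simulated from fitted constants; duplicates.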

[3] = Intrinsic clearance in Beagle dog liver microsomes at 1 uM by LC-MS/MS analysis in presence of NADPH; format: ADME, Canis lupus familiaris; settings: read-out: CLH; procedure, shortened: as §1
Plasma [4] = assay: Metabolic stability in CD-1 mouse plasma assessed as hydrolysis product M1 [(1s,4s)-4-(2-amino-6-((4-(2-hydroxypropan-2-yl)piperidin-1-yl)methyl)-1H-benzo[d]imidazol-1-yl)-N-isopropylcyclohexanecarboxamide] formation at 5 uM after 20 mins by LC-MS/MS analysis; format: ADME, cell-free
[5] = Plasma clearance in CD-1 mouse at 2 mg/kg, iv administered as single bolus dose by LC-MS/MS analysis; format: ADME, organism-based; set-up: dose 2 mg/kg, route intravenous
Procedure, shortened: (§3)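 Single 2 mg/kg IV bolus via lateral tail vein to male CD-1 mice. Mice euthanized at 0.083–24 h, 3 per time point (27 animals); cardiac-puncture blood into heparin on ice, plasma spun at 4 °C and immediately extracted with acetonitrile/0.1% formic acid plus IS, LC-MS/MS. Noncompartmental CL = Dose/AUC0–inf, t1/2 = 0.693/k, Vss from AUMC/AUC, MRT = Vss/CL.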

[6] = Cmax in CD-1 mouse at 100 mg/kg, po administered through gavage by LC-MS/MS analysis; format: ADME, organism-based; set-up: dose 100 mg/kg, route oral; settings: in vivo
Procedure, shortened: (§4)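 Male CD-1 mice, fasted overnight, food returned 2 h post-dose; single oral gavage at 20, 50 or 100 mg/kg. Terminal cardiac-puncture blood at 0.25, 0.5, 1, 2, 4, 6, 8, 24 h, 3 mice per time point; heparinized plasma extracted into acetonitrile/formic acid with IS, LC-MS/MS. Noncompartmental analysis: linear trapezoidal AUC extrapolated to infinity, CL/F, F relative to 2 mg/kg IV.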

[7] = Intrinsic clearance in CD-1 mouse liver microsomes at 0.1 uM by LC-MS/MS analysis in absence of NADPH; format: ADME; settings: read-out: CLH; procedure, shortened: as §1
[8] = Intrinsic clearance in human liver microsomes at 0.1 uM by LC-MS/MS analysis in presence of NADPH; format: ADME; settings: read-out: CLH; procedure, shortened: as §1
[9] = Cmax in CD-1 mouse at 50 mg/kg, po administered through gavage by LC-MS/MS analysis; format: ADME, organism-based; set-up: dose 50 mg/kg, route oral; settings: in vivo; procedure, shortened: as §4
[10] = Tmax in CD-1 mouse at 50 mg/kg, po administered through gavage by LC-MS/MS analysis; format: ADME, organism-based; set-up: dose 50 mg/kg, route oral; settings: in vivo; procedure, shortened: as §4
[11] = Apparent oral clearance in CD-1 mouse at 20 mg/kg, po administered through gavage by LC-MS/MS analysis; format: ADME, organism-based; set-up: dose 20 mg/kg, route oral; settings: in vivo; procedure, shortened: as §4
[12] = Intrinsic clearance in CD-1 mouse liver microsomes at 0.1 uM by LC-MS/MS analysis in presence of NADPH; format: ADME; settings: read-out: CLH; procedure, shortened: as §1
[13] = Tmax in CD-1 mouse at 100 mg/kg, po administered through gavage by LC-MS/MS analysis; format: ADME, organism-based; set-up: dose 100 mg/kg, route oral; settings: in vivo; procedure, shortened: as §4
[14] = AUC (0 to infinity) in CD-1 mouse at 2 mg/kg, iv administered as single bolus dose by LC-MS/MS analysis; format: ADME, organism-based; set-up: time infinity, dose 2 mg/kg, route intravenous; settings: plasma; procedure, shortened: as §3
[15] = Oral bioavailability in CD-1 mouse at 20 mg/kg administered through gavage by LC-MS/MS analysis relative to 2 mg/kg, iv dose; format: ADME, organism-based; settings: in vivo; procedure, shortened: as §4
[16] = Volume of distribution at steady state in CD-1 mouse at 2 mg/kg, iv administered as single bolus dose by LC-MS/MS analysis; format: ADME, organism-based; set-up: dose 2 mg/kg, route intravenous; settings: in vivo, read-out: Vdss; procedure, shortened: as §3
Mus musculus = assay: Oral bioavailability in CD-1 mouse at 50 mg/kg administered through gavage by LC-MS/MS analysis relative to 2 mg/kg, iv dose; format: ADME, organism-based; settings: in vivo; procedure, shortened: as §4
[17] = Apparent oral clearance in CD-1 mouse at 50 mg/kg, po administered through gavage by LC-MS/MS analysis; format: ADME, organism-based; set-up: dose 50 mg/kg, route oral; settings: in vivo; procedure, shortened: as §4
[18] = Cmax in CD-1 mouse at 20 mg/kg, po administered through gavage by LC-MS/MS analysis; format: ADME, organism-based; set-up: dose 20 mg/kg, route oral; settings: in vivo; procedure, shortened: as §4
[19] = Intrinsic clearance in CD-1 mouse liver microsomes at 1 uM by LC-MS/MS analysis in absence of NADPH; format: ADME; settings: read-out: CLH; procedure, shortened: as §1
[20] = Half life in CD-1 mouse at 50 mg/kg, po administered through gavage by LC-MS/MS analysis; format: ADME, organism-based; set-up: dose 50 mg/kg, route oral; settings: in vivo; procedure, shortened: as §4
[21] = Half life in CD-1 mouse at 2 mg/kg, iv administered as single bolus dose by LC-MS/MS analysis; format: ADME, organism-based; set-up: dose 2 mg/kg, route intravenous; settings: in vivo; procedure, shortened: as §3
[22] = Half life in CD-1 mouse at 20 mg/kg, po administered through gavage by LC-MS/MS analysis; format: ADME, organism-based; set-up: dose 20 mg/kg, route oral; settings: in vivo; procedure, shortened: as §4
[23] = AUC (0 to infinity) in CD-1 mouse at 50 mg/kg, po administered through gavage by LC-MS/MS analysis; format: ADME, organism-based; set-up: time infinity, dose 50 mg/kg, route oral; settings: plasma; procedure, shortened: as §4
[24] = Tmax in CD-1 mouse at 20 mg/kg, po administered through gavage by LC-MS/MS analysis; format: ADME, organism-based; set-up: dose 20 mg/kg, route oral; settings: in vivo; procedure, shortened: as §4
[25] = Intrinsic clearance in Sprague-Dawley rat liver microsomes at 0.1 uM by LC-MS/MS analysis in presence of NADPH; format: ADME; settings: read-out: CLH; procedure, shortened: as §1
[26] = Intrinsic clearance in Sprague-Dawley rat liver microsomes at 1 uM by LC-MS/MS analysis in presence of NADPH; format: ADME; settings: read-out: CLH; procedure, shortened: as §1
[27] = Intrinsic clearance in CD-1 mouse liver microsomes at 1 uM by LC-MS/MS analysis in presence of NADPH; format: ADME; settings: read-out: CLH; procedure, shortened: as §1
[28] = AUC (0 to infinity) in CD-1 mouse at 20 mg/kg, po administered through gavage by LC-MS/MS analysis; format: ADME, organism-based; set-up: time infinity, dose 20 mg/kg, route oral; settings: plasma; procedure, shortened: as §4
[29] = AUC (0 to infinity) in CD-1 mouse at 100 mg/kg, po administered through gavage by LC-MS/MS analysis; format: ADME, organism-based; set-up: time infinity, dose 100 mg/kg, route oral; settings: plasma; procedure, shortened: as §4
[30] = Oral bioavailability in CD-1 mouse at 100 mg/kg administered through gavage by LC-MS/MS analysis relative to 2 mg/kg, iv dose; format: ADME, organism-based; settings: in vivo; procedure, shortened: as §4
Plasma [31] = assay: Drug metabolism in CD-1 mouse plasma assessed as hydrolysis metabolite formation rate by LC-MS/MS analysis; format: ADME, cell-free
Procedure, shortened: (§5)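 Mouse plasma depletion kinetics at 37 °C, substrate range 0.0023–5 µM, up to 3 h; samples quenched into acetonitrile/tolbutamide, LC-MS/MS. CLint per concentration from t1/2; apparent Vmax and Km fitted by nonlinear regression to Michaelis-Menten, formation rate simulated from fit; mean of two replicates.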

[32] = Drug metabolism in CD-1 mouse liver microsomes assessed as hydrolysis metabolite formation rate by LC-MS/MS analysis; format: ADME; procedure, shortened: as §2
[33] = Mean residence time in CD-1 mouse at 2 mg/kg, iv administered as single bolus dose by LC-MS/MS analysis; format: ADME, organism-based; set-up: dose 2 mg/kg, route intravenous; settings: in vivo; procedure, shortened: as §3
[34] = Apparent oral clearance in CD-1 mouse at 100 mg/kg, po administered through gavage by LC-MS/MS analysis; format: ADME, organism-based; set-up: dose 100 mg/kg, route oral; settings: in vivo; procedure, shortened: as §4
[35] = Fraction unbound in CD-1 mouse plasma after 7 hrs by equilibrium dialysis method; format: ADME, cell-free
Procedure, shortened: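 Mouse plasma pre-treated 20 min with 100 µM DFP to block hydrolysis, spiked at 0.1, 0.5 or 2 µM, equilibrium dialysis against PBS for 7 h at 37 °C, 5% CO2, triplicate; matrix-matched samples extracted with acetonitrile/IS, LC-MS/MS; fu = buffer/plasma concentration.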

[36] = In vitro half life in CD-1 mouse plasma at 0.83 uM by LC-MS/MS analysis; format: ADME, cell-free
Procedure, shortened: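 Screening stability: compound at 0.83 µM in mouse plasma at 37 °C, up to 3 h; timed aliquots quenched into acetonitrile with tolbutamide IS, centrifuged, LC-MS/MS; half-life from depletion, CLint = (0.693/t1/2)/plasma concentration.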

[37] = Fraction unbound in CD-1 mouse liver microsomes after 7 hrs by equilibrium dialysis method; format: ADME
Procedure, shortened: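 Equilibrium dialysis of 0.25 mg/mL mouse liver microsomes in phosphate buffer against PBS, 7 h at 37 °C, 5% CO2, test compound 0.1, 0.5 or 2 µM, triplicate; LC-MS/MS; fraction unbound = buffer/microsome concentration.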

[38] = Half life in CD-1 mouse at 100 mg/kg, po administered through gavage by LC-MS/MS analysis; format: ADME, organism-based; set-up: dose 100 mg/kg, route oral; settings: in vivo; procedure, shortened: as §4
Plasma [39] = assay: Drug metabolism in CD-1 mouse plasma assessed as maximum intrinsic clearance for hydrolysis metabolite formation by LC-MS/MS analysis; format: ADME, cell-free; procedure, shortened: as §5

microsomal CLint at 1 µM [1]: 67 µL/min/mg
Vmax(app) [2]: 45.4 pmol/min/mg
Km ([2]; read-out: Km(app)): 0.263 µM
microsomal CLint at 1 µM [3]: 33 µL/min/mg
Drug metabolism (Plasma [4]): metabolite_detected
clearance [5]: 92 mL/min/kg
Cmax [6]: 15.2 µM
microsomal CLint at 0.1 µM [7]: 805 µL/min/mg
microsomal CLint at 0.1 µM [8]: 93 µL/min/mg
Cmax [9]: 10.7 µM
Tmax [10]: 1 h
CL/F [11]: 437 mL/min/kg
microsomal CLint at 0.1 µM [12]: 891 µL/min/mg
Tmax [13]: 1 h
AUC(0-inf) [14]: 0.627 µM·h
bioavailability [15]: 21.1%
Vd [16]: 2.62 L/kg
F (Mus musculus): 151%
CL/F [17]: 60.8 mL/min/kg
Cmax [18]: 0.782 µM
microsomal CLint at 1 µM [19]: 50 µL/min/mg
half-life [20]: 2.3 h
half-life [21]: 1.05 h
half-life [22]: 1.23 h
AUC(0-inf) [23]: 23.7 µM·h
Tmax [24]: 0.25 h
microsomal CLint at 0.1 µM [25]: 14 µL/min/mg
microsomal CLint at 1 µM [26]: 13 µL/min/mg
microsomal CLint at 1 µM [27]: 110 µL/min/mg
AUC(0-inf) [28]: 1.31 µM·h
AUC(0-inf) [29]: 37.4 µM·h
bioavailability [30]: 120%
Vmax(app) (Plasma [31]): 19.7 pmol/min/mL
Km (Plasma [31]; read-out: Km(app)): 0.276 µM
Vmax(app) [32]: 82 pmol/min/mg
Km ([32]; read-out: Km(app)): 0.0437 µM
MRT [33]: 0.474 h
CL/F [34]: 77.2 mL/min/kg
fraction unbound at 7 h [35]: 0.02
half-life at 0.83 µM [36]: 0.2 h
fraction unbound at 7 h [37]: 0.76
half-life [38]: 2.17 h
CL (Plasma [39]): 71.4 uL/min.ml
SMILES: CC(C)NC(=O)[C@H]1CC[C@@H](n2/c(=N/C(=O)c3ccc(F)cc3)[nH]c3ccc(CN4CCC(C(C)(C)O)CC4)cc32)CC1
